Test results: ChEMBL document CHEMBL1143679, “Anti-inflammatory thiazine alkaloids isolated from the New Zealand ascidian Aplidium sp.: inhibitors of the neutrophil respiratory burst in a model of gouty arthritis” (J Nat Prod, 2007)
The source made the active and inactive calls.

Assays:
Neutrophil = experiment: Inhibition of PMA-stimulated superoxide production in human neutrophils; assay type: functional, cell-based
Outline: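 Neutrophils in HBSS, 1 × 10⁶ cells/well, preincubated 30 min with graded compound concentrations (HBSS, 1% v/v DMSO). WST-1 added (final 0.35 mM), then PMA (final 0.295 µM). Dye reduction read in real time at 450 nm for 20 min at 37 °C. Rate compared with buffer-treated cells; AI50 is the concentration giving 50% inhibition.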

HL-60 = experiment: Antiproliferative activity against human HL60 cells after 48 hrs by MTT assay; conditions: HL-60, 48 h
[1] = Inhibition of superoxide production by xanthine/xanthine oxidase method; assay type: functional
Outline: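 Cell-free enzyme assay. Graded compound dilutions were prepared in 0.1 M Tris pH 7.4, 0.2 mM EDTA, 1% v/v DMSO. Final WST-1 0.35 mM, xanthine 2.38 mM and xanthine oxidase 15 mU/mL. Absorbance at 450 nm was read in real time for 20 min at 37 °C. The rate was compared with buffer controls, and the 50% inhibitory concentration was reported.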

Mus musculus [2] = experiment: Inhibition of superoxide production in peritoneal neutrophils of C57BL/6 gouty mouse at 25.6 umol/kg, po after 4 hrs relative to monosodium urate; assay type: functional; conditions: C57BL/6, po
Outline: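 Male C57BL/6 mice, 8–12 weeks, received MSU crystals (3 mg in 500 µL PBS pH 7.4) ip, with oral gavage of compound (25.6 µmol/kg) at the same time. PBS-gavaged controls; colchicine given sc at 5 µmol/kg. After 4 h, peritoneal lavage with heparinized PBS. Cells adjusted to 1 × 10⁶ neutrophils/mL; PMA-triggered WST-1 reduction measured per million neutrophils, relative to MSU-only mice.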

Mus musculus [3] = experiment: Inhibition of urate-induced neutrophil recruitment into peritoneal cavity in mouse at 25 umol/kg; assay type: functional
Outline: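 In the ip MSU (3 mg) mouse model with oral gavage dosing, peritoneal lavage was taken at 4 h. Total cells were counted. A cytocentrifuged aliquot was stained with Diff-Quick, and the neutrophil percentage was scored microscopically by standard histological criteria.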

Row | IC50 (Neutrophil) | IC50 (HL-60) | IC50 [1] | SMILES | inhibition in vivo at 25.6 µmol/kg (Mus musculus [2]) | Activity (Mus musculus [3]) | inhibition in vivo at 25 µmol/kg (Mus musculus [3])
1 | – | – | 55.9 µM | O=C(O)c1ccc2c(n1)C(=O)C1=C(C2=O)S(=O)(=O)CCN1 [ACIDIATHIAZONE A] | 23% | inactive | –
2 | – | – | 18.2 µM | COC(=O)c1ccc2c(n1)C(=O)C1=C(C2=O)S(=O)(=O)CCN1 [ASCIDIATHIAZONE A METHYL ESTER] | 84% | – | 60%
3 | 0.44 µM | 16.7 µM | 17.9 µM | O=C(O)c1ccc2c(n1)C(=O)C1=C(NC=CS1(=O)=O)C2=O [ASCIDIATHIAZONE B] | 59% | inactive | –
4 | – | 0.00692 µM | – | CN(Cc1cnc2nc(N)nc(N)c2n1)c1ccc(C(=O)N[C@@H](CCC(=O)O)C(=O)O)cc1 [METHOTREXATE] | – | – | –

Continued, compound first:

Row | SMILES | IC50 (Neutrophil) | IC50 (HL-60) | IC50 [1] | inhibition in vivo at 25.6 µmol/kg (Mus musculus [2]) | Activity (Mus musculus [3]) | inhibition in vivo at 25 µmol/kg (Mus musculus [3])
5 | COC(=O)c1ccc2cccc(O)c2n1 | 277 µM | 96.9 µM | – | – | – | –
6 | COC(=O)c1ccc2c(n1)C(=O)C=CC2=O | 1.75 µM | 4.11 µM | – | – | – | –
7 | Oc1ncnc2[nH]ncc12 [ALLOPURINOL] | – | – | 42.2 µM | – | – | –
